pIC50: −log10 of the molar value. The source made the active and inactive calls. The rule behind the calls is not given here.
Tests used:
[1] = system: MIA PaCa-2; assay: Induction of apoptosis in human MIA PaCa-2 cells assessed as increase in caspase 3/7 activation at 10 uM incubated for 24 hrs by Caspase-Glo assay; assay type: functional, cell-based
In short: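 MiaPaCa2 cells (2.5 × 10⁴/well) attached overnight, then treated 24 h at 0.1% final DMSO. alamarBlue added at 21 h for 3 h and fluorescence read at 560/590. Caspase-Glo luminescence read 2 h later. Luminescence ×100/fluorescence normalized to DMSO average, n = 3.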

[2] = system: MIA PaCa-2; assay: Antitumor activity against human MIA PaCa-2 cells xenografted in Foxn1nu athymic nude mouse assessed as reduction in tumor volume at 15 mg/kg, ip administered every 3 days for 4 weeks by digital caliper method relative to control; assay type: functional; parameters: scale not given: the % may be the effect or the level left
In short: (§1)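 MiaPaCa2 cells (2.5 × 10⁶, mixed 2:1 with Matrigel) implanted subcutaneously in left flank; randomised 20 days later (n = 6/group). Gemcitabine 15 mg/kg i.p. every 72 h against vehicle (100 µl daily orally). Tumour volume measured every 3 days by caliper as 1/2 × length × width² (mm³); mice sacrificed after 27th treatment day and tumours weighed; unpaired Student's t-test.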

[3] = system: MIA PaCa-2; assay: Antitumor activity against human MIA PaCa-2 cells xenografted in Foxn1nu athymic nude mouse assessed as reduction in tumor weight at 15 mg/kg, ip administered every 3 days for 4 weeks […]; assay type: functional; parameters: scale not given: the % may be the effect or the level left; in short: as §1
[4] = target: T1, Inhibitor of nuclear factor kappa-B kinase subunit beta (Homo sapiens, UniProt O14920); assay: Inhibition of TNFalpha-induced IKKbeta mediated NF-kappaB activation in human Pancreatic cancer cells by luciferase reporter gene assay; parameters: species or system Pancreatic cancer cell
T1 sequence (O14920 whole entry): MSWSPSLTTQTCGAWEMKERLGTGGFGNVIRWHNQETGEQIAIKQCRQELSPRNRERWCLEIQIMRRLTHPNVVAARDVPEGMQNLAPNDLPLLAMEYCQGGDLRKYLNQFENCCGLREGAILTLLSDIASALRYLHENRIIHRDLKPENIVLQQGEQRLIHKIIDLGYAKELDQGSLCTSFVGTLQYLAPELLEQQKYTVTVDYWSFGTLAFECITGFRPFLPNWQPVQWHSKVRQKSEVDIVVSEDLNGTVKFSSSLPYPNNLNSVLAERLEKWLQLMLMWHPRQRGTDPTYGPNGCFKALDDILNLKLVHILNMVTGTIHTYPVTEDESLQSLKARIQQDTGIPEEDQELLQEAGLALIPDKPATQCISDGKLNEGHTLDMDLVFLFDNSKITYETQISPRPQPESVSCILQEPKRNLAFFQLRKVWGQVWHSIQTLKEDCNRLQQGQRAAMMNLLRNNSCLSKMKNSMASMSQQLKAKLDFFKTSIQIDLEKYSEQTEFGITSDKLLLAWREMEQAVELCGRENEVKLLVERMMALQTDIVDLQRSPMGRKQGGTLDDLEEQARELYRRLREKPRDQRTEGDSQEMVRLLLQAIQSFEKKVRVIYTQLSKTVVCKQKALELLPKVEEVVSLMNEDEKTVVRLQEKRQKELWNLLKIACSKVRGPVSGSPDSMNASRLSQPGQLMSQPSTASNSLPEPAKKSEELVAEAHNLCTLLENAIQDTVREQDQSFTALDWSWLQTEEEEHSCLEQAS

[5] = Half life in CD1 mouse at 20 mg/kg, po measured up to 24 hrs measured by LC/MS-MS analysis; assay type: ADME, organism-based; conditions: in vivo
In short: (§2)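 Oral 20 mg/kg given in DMSO:PEG400:H2O 1:4:5. Mice killed at 0.083, 0.25, 0.5, 1, 2, 4, 8 and 24 h and plasma analysed by LC/MS/MS with a carbamazepine internal standard. Parameters derived by non-compartmental analysis.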

[6] = Tmax in CD1 mouse at 20 mg/kg, po measured up to 24 hrs measured by LC/MS-MS analysis; assay type: ADME, organism-based; conditions: in vivo; in short: as §2
[7] = Cmax in CD1 mouse at 20 mg/kg, po measured up to 24 hrs measured by LC/MS-MS analysis; assay type: ADME, organism-based; parameters: route oral, dose 20 mg/kg, time <=24; conditions: in vivo; in short: as §2
[8] = AUClast in CD1 mouse at 20 mg/kg, po measured up to 24 hrs measured by LC/MS-MS analysis; assay type: ADME, organism-based; parameters: route oral, dose 20 mg/kg, time <=24; conditions: in vivo; in short: as §2
[9] = AUC (0 to infinity) in CD1 mouse at 20 mg/kg, po measured up to 24 hrs measured by LC/MS-MS analysis; assay type: ADME, organism-based; parameters: route oral, dose 20 mg/kg, time <=24; conditions: in vivo; in short: as §2
[10] = MRT (0 to infinity) in CD1 mouse at 20 mg/kg, po measured up to 24 hrs measured by LC/MS-MS analysis; assay type: ADME, organism-based; conditions: in vivo; in short: as §2
[11] = Oral bioavailability in CD1 mouse at 20 mg/kg measured up to 24 hrs measured by LC/MS-MS analysis; assay type: ADME, organism-based; conditions: in vivo
In short: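 %F taken from oral (20 mg/kg, DMSO:PEG400:H2O 1:4:5) and intravenous (10 mg/kg, DMSO:PEG400:H2O 1:5:4) AUC0-∞. Plasma sampled from 0.083 to 24 h and quantified by LC/MS/MS with a carbamazepine internal standard. Non-compartmental analysis.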

[12] = target: T2, Inhibitor of nuclear factor kappa-B kinase subunit beta (Homo sapiens) (UniProt O14920); assay: Inhibition of IKKbeta phosphorylation in human Pancreatic cancer cells measured after 6 hr by Western blot analysis; conditions: Pancreatic cancer cell, dose 0.5-5 µM
T2 sequence (whole entry): T1 sequence (O14920 whole entry)
In short: (§3)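 T3M4 cells treated at 0.5–5.0 µM for 6 h, or at 5 µM for 0.5–24 h. Lysates (40 µg protein) run on 4–20% SDS-PAGE and transferred to PVDF. Blots probed for p-IKKβ and IKKβ with β-actin loading control, chemiluminescent detection.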

[13] = target: T2, Inhibitor of nuclear factor kappa-B kinase subunit beta (Homo sapiens); assay: Inhibition of IKKbeta phosphorylation in human Pancreatic cancer cells at 5 uM by Western blot analysis; conditions: Pancreatic cancer cell, time hrs <=24, TDE = time-dependent effect; in short: as §3
[14] = Antiproliferative activity against human T3M4 cells assessed as growth inhibition after 72 hrs by PrestoBlue dye based fluorescence assay; assay type: functional
[15] = system: MIA PaCa-2; assay: Antiproliferative activity against human MIA PaCa-2 cells assessed as growth inhibition after 72 hrs by PrestoBlue dye based fluorescence assay; assay type: functional
[16] = system: MIA PaCa-2; assay: Induction of cell death in human MIA PaCa-2 cells measured after 24 hrs by fluorescent microscopy; assay type: functional, cell-based
In short: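 MiaPaCa2 cells treated with 5 and 10 µM for 24 h, then stained with calcein-AM plus ethidium homodimer-1 for 30 min. Live and dead cells imaged by fluorescence microscopy. Dead/total cell ratio computed, n = 3. Two-way ANOVA with Bonferroni test.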

[17] = system: MIA PaCa-2; assay: Anti-migration activity in human MIA PaCa-2 cells at 5 uM measured upto 48 hrs by microscopy based wound scratch method; assay type: functional, cell-based; conditions: time hrs <=48
[18] = Half life in CD1 mouse at 10 mg/kg, iv measured up to 24 hrs measured by LC/MS-MS analysis; assay type: ADME, organism-based; conditions: in vivo
In short: (§4)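 Single intravenous 10 mg/kg dose in DMSO:PEG400:H2O 1:5:4. Mice killed at 0.083, 0.25, 0.5, 1, 2, 4, 8 and 24 h. Plasma levels measured by LC/MS/MS against a carbamazepine internal standard. Parameters derived by non-compartmental analysis.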

[19] = Cmax in CD1 mouse at 10 mg/kg, iv measured up to 24 hrs measured by LC/MS-MS analysis; assay type: ADME, organism-based; parameters: route intravenous, dose 10 mg/kg, time <=24; conditions: in vivo; in short: as §4
[20] = AUClast in CD1 mouse at 10 mg/kg, iv measured up to 24 hrs measured by LC/MS-MS analysis; assay type: ADME, organism-based; parameters: route intravenous, dose 10 mg/kg, time <=24; conditions: in vivo; in short: as §4
[21] = AUC (0 to infinity) in CD1 mouse at 10 mg/kg, iv measured up to 24 hrs measured by LC/MS-MS analysis; assay type: ADME, organism-based; parameters: route intravenous, dose 10 mg/kg, time <=24; conditions: in vivo; in short: as §4
[22] = MRT (0 to infinity) in CD1 mouse at 10 mg/kg, iv measured up to 24 hrs measured by LC/MS-MS analysis; assay type: ADME, organism-based; conditions: in vivo; in short: as §4
[23] = Volume of distribution at steady state in CD1 mouse at 10 mg/kg, iv measured up to 24 hrs measured by LC/MS-MS analysis; assay type: ADME, organism-based; conditions: in vivo, read-out: Vdss; in short: as §4
[24] = system: MIA PaCa-2; assay: Antitumor activity against human MIA PaCa-2 cells xenografted in Foxn1nu athymic nude mouse assessed as reduction in tumor volume at 40 mg/kg, po administered for 4 weeks by digital caliper method relative to control; assay type: functional; parameters: scale not given: the % may be the effect or the level left
In short: (§5)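 MiaPaCa2 cells (2.5 × 10⁶, with Matrigel 2:1) implanted s.c. in the left flank. Mice randomized at day 20, n = 6 per group. Compound given orally once daily; gemcitabine 15 mg/kg i.p. every 72 h where combined; vehicle 100 µl orally. Tumors measured by caliper every 3 days (1/2 × L × W²). Tumors weighed after sacrifice after day 27. Unpaired t-test.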

[25] = system: MIA PaCa-2; assay: Antitumor activity against human MIA PaCa-2 cells xenografted in Foxn1nu athymic nude mouse assessed as reduction in tumor weight at 40 mg/kg, po administered for 4 weeks […] relative to control; assay type: functional; parameters: scale not given: the % may be the effect or the level left; in short: as §5
[26] = system: MIA PaCa-2; assay: Antitumor activity against human MIA PaCa-2 cells xenografted in Foxn1nu athymic nude mouse assessed as reduction in tumor weight at 40 mg/kg, po administered for 4 weeks in combination gemcitabine […]; assay type: functional; conditions: MIA PaCa-2, po, 672 h; in short: as §5
[27] = system: MIA PaCa-2; assay: Antitumor activity against human MIA PaCa-2 cells xenografted in Foxn1nu athymic nude mouse assessed as reduction in tumor volume at 40 mg/kg, po administered for 4 weeks in combination gemcitabine by digital caliper method relative to control; assay type: functional; conditions: MIA PaCa-2, po, 672 h; in short: as §5
[28] = system: MIA PaCa-2; assay: Antitumor activity against human MIA PaCa-2 cells xenografted in Foxn1nu athymic nude mouse assessed as reduction in proliferation index at 40 mg/kg, po administered for 4 weeks by Ki67 staining based assay; assay type: functional, organism-based
In short: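 Same xenograft and dosing design. Formalin-fixed paraffin sections (5 µm) stained with anti-Ki-67. Percentage of Ki-67-positive cells counted in 4 fields per tumor, n = 5. Unpaired t-test.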

[29] = system: Mus musculus; assay: In vivo inhibition of IKKbeta in Foxn1nu athymic nude mouse xenografted with human MIA PaCa-2 cells assessed as reduction in p-IKKbeta level at 40 mg/kg, po administered for 4 weeks by immunohistochemistry analysis; assay type: functional, organism-based
In short: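 Same xenograft tissue. Paraffin sections antigen-retrieved in citrate pH 6.0 and stained with p-IKKβ antibody overnight at 4 °C, then HRP secondary. Histoscore (0–15) = proportion score × intensity score (0–3), n = 5. Unpaired t-test.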

SMILES: Cn1cc(-c2cnc3ccc(NC(=O)Nc4cccc(OC(F)(F)F)c4)cc3n2)cn1
- Activity [1]: inactive

SMILES: Cn1cc(-c2cnc3ccc(NC(=O)Nc4ccc(F)c(Cl)c4)cc3n2)cn1
- Activity [1]: inactive

SMILES: Nc1ccn([C@@H]2O[C@H](CO)[C@@H](O)C2(F)F)c(=O)n1 [GEMCITABINE]
- Activity [2]: 45%
- Activity [3]: 45%

SMILES: O=C(Nc1ccc(Br)cc1)Nc1ccc2nc(-c3ccco3)c(-c3ccco3)nc2c1
- Activity [1]: inactive
- pIC50 [4]: 5.08
- half-life [5]: 2 h
- Tmax [6]: 2.5 h
- Cmax [7]: 300 ng/mL
- AUC(0-t) at 24 h [8]: 1630 ng·h/mL
- AUC(0-inf) [9]: 1860 ng·h/mL
- MRT inf [10]: 5.2 h
- bioavailability [11]: 3.1%

SMILES: Cn1cc(-c2cnc3ccc(NC(=O)Nc4cccc(C(F)(F)F)c4)cc3n2)cn1
- Activity [1]: inactive

SMILES: Cc1ccc2nc(NCCN)c3ncc(C)n3c2c1
- Activity [1]: inactive

SMILES: Cn1cc(-c2cnc3ccc(NC(=O)Nc4ccc(F)c(OC(F)(F)F)c4)cc3n2)cn1
- Activity [1]: inactive

SMILES: Cn1cc(-c2cnc3ccc(NC(=O)Nc4cccc(C(F)(F)F)c4F)cc3n2)cn1
- Activity [1]: Active
- pIC50 [4]: 5.48
- inhibition [12]: Dose-Dependent Effect
- inhibition [13]: Tde
- GI50 [14]: 1.7 µM
- GI50 [15]: 2.8 µM
- Activity [16]: Dose-Dependent Effect
- Activity [17]: Active
- half-life [5]: 2.5 h
- half-life [18]: 2.7 h
- Tmax [6]: 6 h
- Cmax [7]: 700 ng/mL
- Cmax [19]: 5980 ng/mL
- AUC(0-t) at 24 h [8]: 7990 ng·h/mL
- AUC(0-t) at 24 h [20]: 20300 ng·h/mL
- AUC(0-inf) [9]: 8010 ng·h/mL
- AUC(0-inf) [21]: 22800 ng·h/mL
- MRT inf [10]: 6.3 h
- MRT inf [22]: 4.5 h
- Vd [23]: 2 L/kg
- bioavailability [11]: 17.6%
- Activity [24]: 75%
- Activity [25]: 75%
- inhibition in vivo at 40 mg/kg [26]: > 90%
- inhibition in vivo at 40 mg/kg [27]: > 90%
- Activity [28]: Active
- Activity [29]: Active

SMILES: Cc1cc(NC(=O)Nc2ccc3ncc(-c4cnn(C)c4)nc3c2)ccc1F
- Activity [1]: inactive
